One data set is filed under the species Homo sapiens. Put plainly: In vitro inhibitory activity against MCF-7 mammary cell line. As to conditions: MCF7, read-out: ID50 (the source's name). The data set is classed as functional. The procedure, abridged:
(§1)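 Exponentially growing cells exposed 3 days to drug at final 10^-9 to 10^-4 M. L1210: RPMI 1640 + 10% FCS, seeded 1.5 × 10^5 cells/mL in flasks. MCF7: DMEM + 10% FCS, 10^5 cells/well in 6-well plates. Growth and viability by trypan blue counting; ID50 = concentration inhibiting growth by 50% of control.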

The species entered for data set [1] is Mus musculus. Put plainly: In vitro inhibitory activity against L1210 leukemia cell line. The data set is classed as functional. The settings on record: read-out: ID50 (the source's name). An outline of the steps: as §1
A further data set relates to Nucleic Acid. Nature of the data set: Thermal denaturation of calf-thymus DNA was evaluated. The data set is classed as functional. As to conditions: Bos taurus. An outline of the steps:
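Calf thymus DNA (% GC 42) at 2 × 10^-4 M in 0.1 SSC (0.15 M NaCl/0.015 M sodium citrate, pH 7.0). Six curves at P/DNA = 0, 0.2, 0.4, 0.6, 0.8 and 1. A260 followed from 20 to 95 °C at 1 °C/min in a 10-mm cell. Tm = midpoint of the hyperchromic transition.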

For data set [2], the species on record is Mus musculus. Nature of the data set: In vitro cytotoxicity against L1210 leukemia cell line. The data set is classed as functional. As to conditions: read-out: LD50 (the source's name). An outline of the steps:
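L1210 mouse lymphocytic leukemia cells in RPMI 1640 with 10% (v/v) foetal calf serum, in exponential growth, seeded at 1.5 × 10^5 cells/mL in flasks; drug added at final 10^-9 to 10^-4 M for 3 days. Growth and viability counted by trypan blue staining; ID50 is the concentration inhibiting cell growth by 50% of control.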

The nature of data set [3]: Therapeutic effect against P388 leukemia in mice on days 1, 5 and 9 after administration of 1.6 mg/kg dose expressed as median survival time of treated and control mice (in vivo). The data set is classed as organism-based. Also on record: dose 1.6 mg/kg. The settings on record: mouse. The procedure, abridged:
(§2)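 DBA2 mice implanted ip with 10^6 P388 cells on D0; drug given ip on D1, D5, D9. Groups of 7 treated mice, 10 untreated controls. Mice weighed daily; study ended D45. T/C (%) = median survival time of treated over control group.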

A short description of data set [4]: Therapeutic effect against P388 leukemia in mice on days 1, 5 and 9 after administration of 25 mg/kg dose expressed as median survival time of treated and control mice (in vivo). The settings on record: mouse. Also on record: dose 25 mg/kg. The data set is classed as organism-based. An outline of the steps: as §2
Data set [5] is described as follows: Therapeutic effect against P388 leukemia in mice on days 1, 5 and 9 after administration of 10 mg/kg dose expressed as median survival time of treated and control mice (in vivo). The data set is classed as organism-based. Also on record: dose 10 mg/kg. As to conditions: mouse. The procedure, abridged: as §2
Data set [6] in a line: Therapeutic effect against P388 leukemia in mice on days 1, 5 and 9 after administration of 5 mg/kg dose expressed as median survival time of treated and control mice (in vivo). The format is organism-based. Also on record: dose 5 mg/kg. As to conditions: mouse. The procedure, abridged: as §2

The structures appear in SMILES notation.

Take `O=C1c2c(O)ccc(O)c2C(=O)c2c(NCCNCCO)ccc(NCCNCCO)c21` [MITOXANTRONE]: the IC50 was found to be 0.27 µM in the data set filed under Homo sapiens and 0.007 µM in the data set filed under Mus musculus [1]. Also, in the data set with Nucleic Acid, the ΔTm stood at 15.9 °C. Further, the CC50 in the data set listed under Mus musculus [2] was determined as 0.007 µM. The T/C in data set [3] is on record as 190.
Consider `NCCCC(NC(=O)[C@@H](Cc1c[nH]cn1)NC(=O)CNc1ccc(O)c2c1C(=O)c1c(O)ccc(O)c1C2=O)C(=O)O` (stereo partly drawn), for which the shift in melting temperature (ΔTm) in the data set with Nucleic Acid was 11.3 °C.
Regarding `NCC(=O)NCC(=O)N[C@@H](Cc1c[nH]cn1)C(=O)NCCNc1ccc(NCCNC(=O)[C@H](Cc2c[nH]cn2)NC(=O)CNC(=O)CN)c2c1C(=O)c1c(O)ccc(O)c1C2=O` [listing 1 of 2 here], the T/C was found to be 230 in data set [4], 150 in data set [5] and 140 in data set [6].
As to `NCC(=O)NCC(=O)N[C@@H](Cc1c[nH]cn1)C(=O)NCCNc1ccc(NCCNC(=O)[C@@H](Cc2c[nH]cn2)NC(=O)CNC(=O)CN)c2c1C(=O)c1c(O)ccc(O)c1C2=O`, the ΔTm in the data set with Nucleic Acid is 17.1 °C.
`NCC(=O)NCC(=O)N[C@@H](Cc1c[nH]cn1)C(=O)NCCNc1ccc(NCCNC(=O)[C@H](Cc2c[nH]cn2)NC(=O)CNC(=O)CN)c2c1C(=O)c1c(O)ccc(O)c1C2=O` [listing 2 of 2 here]: the IC50 in the data set listed under Homo sapiens is 0.8 µM; in the data set filed under Mus musculus [1], 0.05 µM. Further, the CC50 in the data set listed under Mus musculus [2] came to 0.07 µM.

Values taken from ChEMBL document CHEMBL1126952, “Synthesis and antitumor properties of an anthraquinone bisubstituted by the copper chelating peptide Gly-Gly-L-His” (J Med Chem, 1993).
